# Laboratory results published in ChEMBL document CHEMBL1133641, “A new class of potential chloroquine-resistance reversal agents for Plasmodia: syntheses and biological evaluation of 1-(3'-diethylaminopropyl)-3-(substituted phenylmethylene)pyrrolidines” (2000).
# What was measured:
# [1] = system: Plasmodium yoelii nigeriensis; assay: In Vitro inhibition of Heme Oxygenase in Cell-free parasite Plasmodium yoelii at concentration 50 uM;NI denotes nil inhibition; assay type: functional
# In short: (§1)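 Heme oxygenase activity was measured as bilirubin formation in a post-mitochondrial fraction. The parasite enzyme came from cell-free P. yoelii, isolated from infected blood by density gradient centrifugation and saponin lysis. The host enzyme came from infected liver. Compounds were tested at 10–100 µM and preincubated for 10 min before the reaction was started.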
# [2] = target: T1, Glutathione S-transferase (Plasmodium yoelii yoelii) (UniProt Q7REH6); assay: Inhibition of Glutathione S-transferase in Plasmodium yoelii nigeriensis isolated from infected mice (Mus musculus) (oral); settings: concentration not given here
# T1 sequence (whole entry): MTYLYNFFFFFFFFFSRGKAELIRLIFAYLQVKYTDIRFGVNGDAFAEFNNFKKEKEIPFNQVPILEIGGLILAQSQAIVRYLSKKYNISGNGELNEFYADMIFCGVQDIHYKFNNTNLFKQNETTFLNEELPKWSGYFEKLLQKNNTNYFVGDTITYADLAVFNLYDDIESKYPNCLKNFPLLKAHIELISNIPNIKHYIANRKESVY
# In short: (§2)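 Swiss albino mice carried P. yoelii nigeriensis tolerant to CQ up to 120 mg/kg. They received compound orally at 15 mg/kg body wt for 5 days. Parasites were then isolated from blood by density gradient centrifugation and saponin lysis, and enzyme inhibition was measured as percent inhibition.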
# [3] = system: Plasmodium yoelii nigeriensis; assay: Inhibition of heme oxygenase in Plasmodium yoelii nigeriensis isolated from infected mice (Mus musculus) (oral); assay type: functional; in short: as §2
# [4] = system: Plasmodium yoelii nigeriensis; assay: In Vitro inhibition of Heme Oxygenase in Cell-free parasite Plasmodium yoelii at concentration 10 uM; assay type: functional; in short: as §1
# [5] = system: Plasmodium yoelii nigeriensis; assay: In Vitro inhibition of Heme Oxygenase in Cell-free parasite Plasmodium yoelii at concentration 100 uM; assay type: functional; in short: as §1
# [6] = system: Plasmodium yoelii nigeriensis; assay: In Vitro inhibition of Heme Oxygenase in Cell-free parasite Plasmodium yoelii at concentration 50 uM; assay type: functional; in short: as §1
# [7] = system: Plasmodium yoelii nigeriensis; assay: In Vitro inhibition of Heme Oxygenase in Cell-free parasite Plasmodium yoelii at concentration 100 uM;NI denotes nil inhibition; assay type: functional; in short: as §1
# [8] = system: Plasmodium yoelii nigeriensis; assay: In Vitro inhibition of Heme Oxygenase in Cell-free parasite Plasmodium yoelii at concentration 10 uM;NI denotes nil inhibition; assay type: functional; in short: as §1
inhibition [2] [%],SMILES,NI [1],Inhibition [3] [%],inhibition [4] [%],inhibition [5] [%],inhibition [6] [%],NI [7],NI [8]
90,CCN(CC)CCCN1CC/C(=C\c2ccc(OCCN3CCCC3)cc2)C1,No inhibition,79,100,100,100,No inhibition,No inhibition
80,CCN(CC)CCCN1CC/C(=C\c2ccc(OC)c(OC)c2)C1,No inhibition,100,100,100,100,No inhibition,No inhibition
